Data from ChEMBL document CHEMBL1152931, “Glycogen phosphorylase inhibitory effects of 2-oxo-1,2-dihydropyridin-3-yl amide derivatives” (Bioorg Med Chem, 2009).

Each molecule was assayed against T1, Glycogen phosphorylase, muscle form (Oryctolagus cuniculus, UniProt P00489) (assay: Inhibition of rabbit muscle glycogen phosphorylase). Conditions: not given.
T1 sequence (P00489 whole entry): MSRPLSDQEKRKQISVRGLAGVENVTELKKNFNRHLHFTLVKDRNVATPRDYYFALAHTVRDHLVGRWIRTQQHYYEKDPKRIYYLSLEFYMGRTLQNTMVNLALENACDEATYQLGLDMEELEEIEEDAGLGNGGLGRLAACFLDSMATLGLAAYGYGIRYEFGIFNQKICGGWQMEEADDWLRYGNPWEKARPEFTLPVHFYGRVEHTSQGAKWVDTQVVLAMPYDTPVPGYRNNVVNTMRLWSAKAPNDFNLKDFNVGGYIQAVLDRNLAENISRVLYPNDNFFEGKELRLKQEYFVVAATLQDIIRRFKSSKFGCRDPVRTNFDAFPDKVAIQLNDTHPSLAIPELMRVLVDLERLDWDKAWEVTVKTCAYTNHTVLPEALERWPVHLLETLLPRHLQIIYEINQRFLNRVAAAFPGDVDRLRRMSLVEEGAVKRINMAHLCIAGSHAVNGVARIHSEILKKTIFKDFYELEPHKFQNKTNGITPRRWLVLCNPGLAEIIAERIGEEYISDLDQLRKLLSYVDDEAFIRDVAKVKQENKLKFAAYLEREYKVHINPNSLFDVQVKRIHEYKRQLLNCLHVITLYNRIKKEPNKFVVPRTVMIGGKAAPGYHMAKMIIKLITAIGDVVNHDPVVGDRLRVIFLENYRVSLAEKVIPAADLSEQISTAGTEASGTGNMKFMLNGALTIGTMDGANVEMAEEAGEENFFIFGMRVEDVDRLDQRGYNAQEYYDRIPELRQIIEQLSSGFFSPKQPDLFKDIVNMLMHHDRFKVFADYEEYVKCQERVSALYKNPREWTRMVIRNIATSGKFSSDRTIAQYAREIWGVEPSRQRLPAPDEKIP

SMILES	IC50 [µM]
O=C(Cn1cccc(NCc2ccccc2)c1=O)N[C@H](CO)c1ccccc1	120
COc1ccccc1CNC(=O)Cn1cccc(NCc2ccccc2)c1=O	308
CC(=O)Nc1cccn(CC(=O)NCc2ccc(Cl)c(Cl)c2)c1=O	372
CCCNc1cccn(CC(=O)NCc2ccc(Cl)c(Cl)c2)c1=O	1770
O=C(Cn1cccc(NCc2ccccc2)c1=O)NC1CCN(Cc2ccccc2)CC1	813
O=C(Cn1cccc(NCc2ccccc2)c1=O)NCc1ccccc1	34.2
O=C(Cn1cccc(NCc2ccccc2)c1=O)NCc1ccc(Cl)c(Cl)c1	6.3

Other lines, results leading:

IC50 [µM]	SMILES
162	O=C(Cn1cccc(NC(=O)c2ccccc2)c1=O)NCc1ccc(Cl)c(Cl)c1
343	CCCNc1cccn(CC(=O)NCc2ccccc2)c1=O

These molecules were tested against T2, Glycogen phosphorylase, muscle form (Oryctolagus cuniculus) (UniProt P00489) (assay: Inhibition of rabbit muscle glycogen phosphorylase at 222 uM). Conditions: not given.
T2 sequence (whole entry): T1 sequence (P00489 whole entry)
Outline: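 Rabbit muscle glycogen phosphorylase a at 0.475 µg/mL, assayed in the glycogen-synthesis direction. Run 30 min at 22 °C. Compounds added in 14% DMSO. Released phosphate read at 620 nm by malachite green/ammonium molybdate in 1 M HCl. Duplicates on two occasions, averaged.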

SMILES	inhibition [%]
O=C(Cn1cccc(NC(=O)c2ccccc2)c1=O)N[C@@H](CO)Cc1ccccc1	< 20
CCCNC(=O)Cn1cccc(NCCC)c1=O	< 20
O=C(Cn1cccc(NCc2ccccc2)c1=O)N[C@H](CO)c1ccccc1	40
CCCNc1cccn(CC(=O)OCC)c1=O	< 20
COc1ccccc1CNC(=O)Cn1cccc(NCc2ccccc2)c1=O	38
CC(=O)Nc1cccn(CC(=O)NC2CCCCC2)c1=O	< 20
O=C(Cn1cccc(NCc2ccccc2)c1=O)NCc1ccccn1	< 20
CCCNc1cccn(CC(=O)N2CCCC2)c1=O	< 20
CC(=O)Nc1cccn(CC(=O)NC(C)C)c1=O	< 20
CC(C)NC(=O)Cn1cccc(NCc2ccccc2)c1=O	< 20
CC(=O)Nc1cccn(CC(=O)N2CCCC2)c1=O	< 20
O=C(Cn1cccc(NC(=O)c2ccccc2)c1=O)N[C@H](CO)Cc1ccccc1	< 20
CCOC(=O)Cn1cccc(NCc2ccccc2)c1=O	< 20
O=C(Cn1cccc(NCc2ccccc2)c1=O)N1CCCC1	< 20
CC(=O)Nc1cccn(CC(=O)NCCO)c1=O	< 20
O=C(Cn1cccc(NCc2ccccc2)c1=O)N[C@H](CO)Cc1ccccc1	94
CC(=O)Nc1cccn(CC(=O)NCc2ccc(Cl)c(Cl)c2)c1=O	45
O=C(Cn1cccc(NC(=O)c2ccccc2)c1=O)NC1CCN(Cc2ccccc2)CC1	< 20
O=C(Cn1cccc(NC(=O)c2ccccc2)c1=O)N[C@H](CO)c1ccccc1	< 20
CCCNc1cccn(CC(=O)NCc2ccc(Cl)c(Cl)c2)c1=O	40
O=C(Cn1cccc(NCc2ccccc2)c1=O)NC1CCN(Cc2ccccc2)CC1	45
CCCNC(=O)Cn1cccc(NC(C)=O)c1=O	< 20
O=C(Nc1cccn(CC(=O)N2CCOCC2)c1=O)c1ccccc1	< 20
O=C(Cn1cccc(NCc2ccccc2)c1=O)NCc1ccc(Cl)c(Cl)c1	94
O=C(Nc1cccn(CC(=O)N2CCCCC2)c1=O)c1ccccc1	< 20
CCOC(=O)Cn1cccc(NC(C)=O)c1=O	< 20

Continued, values first:

inhibition [%]	SMILES
< 20	CC(C)CNC(=O)Cn1cccc(NC(=O)c2ccccc2)c1=O
< 20	O=C(Cn1cccc(NC(=O)c2ccccc2)c1=O)NCCCN1CCOCC1
< 20	O=C(Cn1cccc(NC(=O)c2ccccc2)c1=O)NN1CCOCC1
< 20	CCCNC(=O)Cn1cccc(NC(=O)c2ccccc2)c1=O
< 20	CC(C)NC(=O)Cn1cccc(NC(=O)c2ccccc2)c1=O
< 20	CCCNC(=O)Cn1cccc(NCc2ccccc2)c1=O
< 20	O=C(Cn1cccc(NC(=O)c2ccccc2)c1=O)NCCN1CCCCC1
< 20	CCOC(=O)Cn1cccc(NC(=O)c2ccccc2)c1=O
< 20	CC(C)(CO)NC(=O)Cn1cccc(NC(=O)c2ccccc2)c1=O
< 20	CCCCNC(=O)Cn1cccc(NC(=O)c2ccccc2)c1=O
< 20	O=C(Nc1cccn(CC(=O)N2CCCC2)c1=O)c1ccccc1
< 20	NS(=O)(=O)c1ccc(CCNC(=O)Cn2cccc(NC(=O)c3ccccc3)c2=O)cc1
< 20	COCCCNC(=O)Cn1cccc(NC(=O)c2ccccc2)c1=O
< 20	O=C(Cn1cccc(NC(=O)c2ccccc2)c1=O)NCc1ccccc1
< 20	CCNC(=O)Cn1cccc(NC(=O)c2ccccc2)c1=O
< 20	O=C(Cn1cccc(NC(=O)c2ccccc2)c1=O)NCc1ccccn1
< 20	CC(=O)Nc1cccn(CC(=O)NCc2ccccc2)c1=O
< 20	O=C(Cn1cccc(NC(=O)c2ccccc2)c1=O)NCCO
< 20	NCCNC(=O)Cn1cccc(NC(=O)c2ccccc2)c1=O
45	O=C(Cn1cccc(NC(=O)c2ccccc2)c1=O)NCc1ccc(Cl)c(Cl)c1
80	CCCNc1cccn(CC(=O)NCc2ccccc2)c1=O

These molecules were tested against T2, Glycogen phosphorylase, muscle form (Oryctolagus cuniculus). Conditions: 111 uM.

inhibition [%]	SMILES
96	O=C(Cn1cccc(NCc2ccccc2)c1=O)NCc1ccccc1
